In ChEMBL document CHEMBL4308895, “A thiol-inducible and quick-response DNA cross-linking agent” (Bioorg Med Chem Lett, 2019) one finds Activity, Stability and Drug metabolism data, which are given here for seven molecules.

For one data set, the system named is DNA. As to the kind of experiment: Induction of Escherichia coli pBR322 DNA cross-linking at 1 mM after 12 hrs in presence of GSH by agarose gel electrophoresis relative to control. The format is nucleic-acid assay. The method in brief:
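Linearized pBR322 plasmid DNA in phosphate buffer pH 7.3 with 1 mM agent plus 2 mM GSH. Cross-linking resolved by denaturing alkaline agarose gel electrophoresis, untreated plasmid as control lane. Yield given as percent cross-linked DNA.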

The nature of data set [1]: Stability of the compound under electrospray ionisation mass spectra condition. The format is physicochemical.
Data set [2] can be described thus: Glycine reactivity in DMSO-d6/D2O mixture assessed as 1,4-Dihydroxy-2, 5-di-(trimethylammonium iodide-methyl)phenyl formation at 5 mM by 1H-NMR analysis.
Data set [3] is described as follows: L-valine reactivity in DMSO-d6/D2O mixture assessed as 1,4-Dihydroxy-2, 5-di-(trimethylammonium iodide-methyl)phenyl formation at 5 mM by 1H-NMR analysis.
The nature of data set [4]: Beta-alanine reactivity in DMSO-d6/D2O mixture assessed as 1,4-Dihydroxy-2, 5-di-(trimethylammonium iodide-methyl)phenyl formation at 5 mM by 1H-NMR analysis.
Data set [5] in a line: L-cysteine reactivity in pH 7.3 phosphate buffer assessed as color change from red to orange at 5 mM measured after 1 min. The format is physicochemical. The following applies: pH 7.3, 1 min, 5000 µM. In a few lines:
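Agent at 5, 2.5 or 1 mM in phosphate buffer pH 7.3, mixed with L-Cys at twice the agent concentration (10, 5, 2 mM). Color change scored visually against agent-alone samples.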

Data set [6] can be described thus: L-proline reactivity in DMSO-d6/D2O mixture assessed as 1,4-Dihydroxy-2, 5-di-(trimethylammonium iodide-methyl)phenyl formation at 5 mM by 1H-NMR analysis.
Data set [7] can be described thus: L-arginine reactivity in DMSO-d6/D2O mixture assessed as 1,4-Dihydroxy-2, 5-di-(trimethylammonium iodide-methyl)phenyl formation at 5 mM by 1H-NMR analysis.
Data set [8] in a line: Drug metabolism in pH 7.3 phosphate buffer saline assessed as 1,1'-(2-(2,4-dinitrophenylsulfonyloxy)-5-hydroxy-1,4-phenylene)bis(N,N,N-trimethylmethanaminium)iodide formation measured after 5 mins by 1H-NMR analysis.
Data set [9] in a line: Drug metabolism in pH 7.3 phosphate buffer saline assessed as 2, 4-dinitrobenzene sulfonic acid formation measured immediately by 1H-NMR analysis.
Data set [10] can be described thus: Stability in pH 7.3 phosphate buffer saline measured within 1.5 hrs by 1H-NMR analysis. The format is physicochemical. The note with it: pH 7.3, 1.5 h.
Data set [11] can be described thus: Drug metabolism in pH 7.3 phosphate buffer saline assessed as 1,4-Dihydroxy-2, 5-di-(trimethylammonium iodide-methyl)phenyl formation measured after 0.5 to 6 hrs by 1H-NMR analysis.

Take `Cc1cc(C[N+](C)(C)C)c(O)c(C[N+](C)(C)C)c1.[I-].[I-]`: in the data set on DNA, the Activity worked out at 0%. Moreover, the Stability entry in data set [1] is recorded as “Unstable”.
As for `C[N+](C)(C)Cc1cc(O)c(C[N+](C)(C)C)cc1O.[I-].[I-]`, the Activity in the data set with DNA was found to be 43%. In addition, the Stability result in data set [1] is “Unstable”.
For the molecule `C[N+](C)(C)Cc1cc(-c2ccc(O)c(C[N+](C)(C)C)c2)ccc1O.[I-].[I-]`, the Activity with DNA came to 0%. Moreover, the Stability result in data set [1] is on record as “Unstable”.
For `C[N+](C)(C)Cc1cc(OS(=O)(=O)c2ccc([N+](=O)[O-])cc2[N+](=O)[O-])c(C[N+](C)(C)C)cc1OS(=O)(=O)c1ccc([N+](=O)[O-])cc1[N+](=O)[O-].[I-].[I-]`, the Drug metabolism result in data set [2] is recorded as “Metabolite not detected”; in data set [3] it was “Metabolite not detected”; in data set [4], “Metabolite not detected”; in [5] it was “Metabolite_Detected”; in [6], “Metabolite not detected”; in data set [7] it was “Metabolite not detected”. The Drug metabolism entry in [8] and in [9] was “Metabolite detected” throughout. For the same molecule, the Activity in the data set on DNA was found to be 34%.
Consider `Cc1cc(C[N+](C)(C)C)c(OS(=O)(=O)c2ccc([N+](=O)[O-])cc2[N+](=O)[O-])c(C[N+](C)(C)C)c1.[I-].[I-]`, for which the Activity with DNA is 0%. Further, the Drug metabolism entry in data set [5] is on record as “Metabolite_Detected”.
As for `C[N+](C)(C)Cc1cc(-c2ccc(OS(=O)(=O)c3ccc([N+](=O)[O-])cc3[N+](=O)[O-])c(C[N+](C)(C)C)c2)ccc1OS(=O)(=O)c1ccc([N+](=O)[O-])cc1[N+](=O)[O-].[I-].[I-]`, the Activity in the data set on DNA was found to be 0%. Besides, in data set [10], the Stability entry is “Stable”. Besides, the Drug metabolism result in data set [5] is “Metabolite_Detected”.
For `C[N+](C)(C)Cc1cc(OS(=O)(=O)c2ccc([N+](=O)[O-])cc2[N+](=O)[O-])c(C[N+](C)(C)C)cc1O`, the Drug metabolism entry in data set [11] is reported as “Metabolite not detected”.
